{"data": "Published values from different studies", "cell line": "Vero", "effect on": "cell growth or viability", "note": "Compare with care: the assays were run in different laboratories."}
{"Compound": "COC(=O)N[C@H](C(=O)N1C[C@H](n2cc(-c3ccccc3)nn2)C[C@H]1c1ncc(-c2ccc(-c3ccc(-c4cnc([C@@H]5C[C@@H](n6cc(-c7ccccc7)nn6)CN5C(=O)[C@@H](NC(=O)OC)C(C)C)[nH]4)cc3)cc2)[nH]1)C(C)C", "CC50 [µM]": "> 100"}
{"Compound": "COc1ccc(C[C@H](NC(=O)[C@H](C)NC(=O)CN2CCOCC2)C(=O)N[C@@H](Cc2ccccc2)C(=O)C(=O)Nc2ccccc2)cc1", "test": "ATP luminescence", "setting": "48 h", "CC50 [µM]": 71.1}
{"Compound": "C=C(c1ccc(C(=O)O)cc1)c1cc2c(cc1C)C(C)(C)CCC2(C)C", "test": "WST-1", "setting": "18 h", "CC50 [µM]": "> 40"}
{"Compound": "C#Cc1cccc(Nc2ncnc3cc(OCCOC)c(OCCOC)cc23)c1", "test": "resazurin", "CC50 [µM]": "> 60"}
{"Compound": "CCC(CC)COC(=O)[C@H](C)N[P@](=O)(OC[C@H]1O[C@@](C#N)(c2ccc3c(N)ncnn23)[C@H](O)[C@@H]1O)Oc1ccccc1", "CC50 [µM]": "> 13"}
{"Compound": "CC(C)(C)[C@H](NS(=O)(=O)C(F)(F)F)C(=O)N1[C@@H]2CC[C@@H](C2)[C@H]1C(=O)N[C@@H](C[C@@H]1CCNC1=O)C(=O)c1nc2ccccc2s1", "setting": "48 h", "CC50 [µM]": "> 50"}
{"Compound": "CC(C)(C)NC(=O)N[C@H](C(=O)N1C[C@H]2[C@@H]([C@H]1C(=O)NC(CC1CCC1)C(=O)C(N)=O)C2(C)C)C(C)(C)C (stereo partly drawn)", "test": "neutral red", "setting": "48 h", "CC50 [µM]": "> 100"}
{"Compound": "COC(=O)N[C@H](C(=O)N1C[C@@H](n2cc(C(=O)OC)nn2)C[C@H]1c1ncc(-c2ccc(-c3ccc(-c4cnc([C@@H]5C[C@H](n6cc(C(=O)OC)nn6)CN5C(=O)[C@@H](NC(=O)OC)C(C)C)[nH]4)cc3)cc2)[nH]1)C(C)C", "CC50 [µM]": "> 100"}
{"Compound": "CC(C)C[C@H](NC(=O)OCc1ccccc1)C(=O)N[C@@H](CC(C)C)C(=O)N[C@@H](CC(C)C)C(=O)C(=O)Nc1ccccc1", "test": "ATP luminescence", "setting": "48 h", "CC50 [µM]": 16}
{"Compound": "Clc1ccc(C(Cn2ccnc2)OCc2csc3c(Cl)cccc23)c(Cl)c1 (stereo not drawn)", "test": "WST-1", "setting": "18 h", "CC50 [µM]": "~21.2"}
{"Compound": "CCN(CC)CCNC(=O)c1c(C)[nH]c(/C=C2\\C(=O)Nc3ccc(F)cc32)c1C", "test": "resazurin", "CC50 [µM]": 25}
{"Compound": "O=C(NCc1ccc(F)cc1)c1cccc(Nc2ccc(-c3ccccc3)nn2)c1", "test": "MTS", "setting": "48 h", "CC50 [µM]": "> 100"}
{"Compound": "COc1cc2ncnc(Nc3ccc(F)c(Cl)c3)c2cc1OCCCN1CCOCC1", "test": "resazurin", "CC50 [µM]": "> 60"}
{"Compound": "FC(F)(F)c1cccc(Nc2nc(NCCOc3ccccc3)nc3[nH]cnc23)c1", "test": "ATP luminescence", "CC50 [µM]": "> 200"}
{"Compound": "CCOC(=O)c1c(NCc2ccc(SC)cc2)c2cccc(C)c2[nH]c1=O", "test": "MTS", "setting": "48 h", "CC50 [µM]": "> 100"}
